Test results: ChEMBL document CHEMBL3763047, “Flavonoid derivatives as selective ABCC1 modulators: Synthesis and functional characterization” (Eur J Med Chem, 2016)
Active and inactive are the calls of the source. No cut-off for these calls is given here.

Tests used:
[1] = molecular target: T1, Broad substrate specificity ATP-binding cassette transporter ABCG2 (Homo sapiens, UniProt Q9UNQ0); test: Inhibition of ABCG2 in human MCF7/Topo cells by Hoechst 33342 assay; assay type: cell-based
T1 sequence (Q9UNQ0 whole entry): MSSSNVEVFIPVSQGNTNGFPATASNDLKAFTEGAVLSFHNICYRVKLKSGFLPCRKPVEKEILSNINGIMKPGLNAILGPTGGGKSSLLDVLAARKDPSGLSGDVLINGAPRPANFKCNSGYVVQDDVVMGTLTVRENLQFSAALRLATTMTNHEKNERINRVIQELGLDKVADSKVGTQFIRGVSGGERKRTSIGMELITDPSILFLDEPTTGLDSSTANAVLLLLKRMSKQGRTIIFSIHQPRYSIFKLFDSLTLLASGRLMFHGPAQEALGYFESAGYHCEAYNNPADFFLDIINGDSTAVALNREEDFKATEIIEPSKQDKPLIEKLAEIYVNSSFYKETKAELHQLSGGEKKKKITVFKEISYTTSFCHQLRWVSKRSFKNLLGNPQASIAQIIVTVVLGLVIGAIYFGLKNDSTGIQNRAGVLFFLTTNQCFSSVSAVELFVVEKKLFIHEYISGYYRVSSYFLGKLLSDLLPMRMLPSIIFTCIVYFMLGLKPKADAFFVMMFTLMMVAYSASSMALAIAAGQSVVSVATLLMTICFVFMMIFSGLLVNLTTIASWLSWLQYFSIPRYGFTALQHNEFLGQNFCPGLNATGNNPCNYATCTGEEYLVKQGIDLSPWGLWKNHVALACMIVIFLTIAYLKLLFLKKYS

[2] = molecular target: ATP-dependent translocase ABCB1 (Homo sapiens, UniProt P08183); test: Inhibition of ABCB1 in human KBV1 cells assessed as inhibition of calcein-AM efflux; assay type: cell-based
ABCG2 (BCRP) = molecular target: T2, ABCG2 (BCRP) (Homo sapiens, UniProt Q9UNQ0); test: Inhibition of ABCG2 in human MCF7/Topo cells at 10 uM by Hoechst 33342 assay relative to fumitremorgin C; assay type: cell-based; details: probe Hoechst 33342, read-out: Imax
T2 sequence (Q9UNQ0 whole entry): T1 sequence (Q9UNQ0 whole entry)
How it was run: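 Hoechst 33342 microplate assay in ABCG2-overexpressing MCF-7/Topo cells, kept in EMEM with 10% FCS and 550 nM topotecan. Imax relative to 10 µM fumitremorgin C (100%). IC50 from four-parameter logistic fit. Mean ± SEM, 2–4 experiments.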

HaCaT = test: Cytotoxicity against human HaCaT cells at 1 to 10 uM after 140 hrs by kinetic crystal violet staining based assay; assay type: cell-based
How it was run: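 Spontaneously immortalized human HaCaT keratinocytes in RPMI-1640 with pyruvate, HEPES and added glucose, pre-treated with EDTA before trypsinization. Cytotoxicity followed in a kinetic assay.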

[3] = Chemical stability in DMEM culture medium supplemented with 10% FCS at 37 degC after 48 hrs by RP-HPLC analysis; assay type: physicochemical; details: cattle
How it was run: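 Compounds held in DMEM with 10% FCS at 37 °C for up to 48 h, then analysed for degradation.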

MRP1 (ABCC1) = MRP1 (ABCC1) (Homo sapiens, UniProt P33527); test: (§1) Inhibition of human MRP1 expressed in MDCK2 cells assessed as inhibition of calcein-AM efflux at 30 uM relative to reversan; assay type: cell-based, MDCK-II; details: MDCK2 cells expressing human MRP1, probe calcein-AM, read-out: Imax
How it was run: (§2)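 MDCKII-MRP1 cells seeded at 20,000–25,000/well and washed next day with HEPES loading buffer, pH 7.4. Loaded 60 min at 37 °C with 0.5 µM calcein-AM in buffer with BSA and pluronic F127, plus compound (10 nM–100 µM). Cells were PFA-fixed, fluorescence read at 485/535 nm, DMSO control subtracted. […] Mean ± SEM, 2–4 experiments in triplicate.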

ABCB1 (P-glycoprotein) = ABCB1 (P-glycoprotein) (Homo sapiens, UniProt P08183); test: Inhibition of ABCB1 in human KBV1 cells assessed as inhibition of calcein-AM efflux at 1 uM relative to tariquidar; assay type: cell-based; details: probe calcein-AM, read-out: Imax
[4] = molecular target: Multidrug resistance-associated protein 1 (Homo sapiens, UniProt P33527); test: as §1; assay type: cell-based, MDCK-II; details: mdck-ii, 30 µM; how it was run: as §2
MDCK2 [5] = test: Antiproliferative activity against human ABCC1 transfected MDCK2 cells assessed as reduction in cell proliferation at 1.5 uM by crystal violet staining based assay; assay type: functional
MDCK2 [6] = test: Antiproliferative activity against human ABCC1 transfected MDCK2 cells assessed as reduction in cell proliferation at 10 uM by crystal violet staining based assay; assay type: functional
How it was run: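 MDCKII-MRP1 cells transfected with human ABCC1, kept in DMEM with 10% FCS at 37 °C and 5% CO₂. Kinetic crystal violet chemosensitivity assay with the modulator alone; proliferation followed over time.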

Sequence of ATP-dependent translocase ABCB1 (P08183 whole entry): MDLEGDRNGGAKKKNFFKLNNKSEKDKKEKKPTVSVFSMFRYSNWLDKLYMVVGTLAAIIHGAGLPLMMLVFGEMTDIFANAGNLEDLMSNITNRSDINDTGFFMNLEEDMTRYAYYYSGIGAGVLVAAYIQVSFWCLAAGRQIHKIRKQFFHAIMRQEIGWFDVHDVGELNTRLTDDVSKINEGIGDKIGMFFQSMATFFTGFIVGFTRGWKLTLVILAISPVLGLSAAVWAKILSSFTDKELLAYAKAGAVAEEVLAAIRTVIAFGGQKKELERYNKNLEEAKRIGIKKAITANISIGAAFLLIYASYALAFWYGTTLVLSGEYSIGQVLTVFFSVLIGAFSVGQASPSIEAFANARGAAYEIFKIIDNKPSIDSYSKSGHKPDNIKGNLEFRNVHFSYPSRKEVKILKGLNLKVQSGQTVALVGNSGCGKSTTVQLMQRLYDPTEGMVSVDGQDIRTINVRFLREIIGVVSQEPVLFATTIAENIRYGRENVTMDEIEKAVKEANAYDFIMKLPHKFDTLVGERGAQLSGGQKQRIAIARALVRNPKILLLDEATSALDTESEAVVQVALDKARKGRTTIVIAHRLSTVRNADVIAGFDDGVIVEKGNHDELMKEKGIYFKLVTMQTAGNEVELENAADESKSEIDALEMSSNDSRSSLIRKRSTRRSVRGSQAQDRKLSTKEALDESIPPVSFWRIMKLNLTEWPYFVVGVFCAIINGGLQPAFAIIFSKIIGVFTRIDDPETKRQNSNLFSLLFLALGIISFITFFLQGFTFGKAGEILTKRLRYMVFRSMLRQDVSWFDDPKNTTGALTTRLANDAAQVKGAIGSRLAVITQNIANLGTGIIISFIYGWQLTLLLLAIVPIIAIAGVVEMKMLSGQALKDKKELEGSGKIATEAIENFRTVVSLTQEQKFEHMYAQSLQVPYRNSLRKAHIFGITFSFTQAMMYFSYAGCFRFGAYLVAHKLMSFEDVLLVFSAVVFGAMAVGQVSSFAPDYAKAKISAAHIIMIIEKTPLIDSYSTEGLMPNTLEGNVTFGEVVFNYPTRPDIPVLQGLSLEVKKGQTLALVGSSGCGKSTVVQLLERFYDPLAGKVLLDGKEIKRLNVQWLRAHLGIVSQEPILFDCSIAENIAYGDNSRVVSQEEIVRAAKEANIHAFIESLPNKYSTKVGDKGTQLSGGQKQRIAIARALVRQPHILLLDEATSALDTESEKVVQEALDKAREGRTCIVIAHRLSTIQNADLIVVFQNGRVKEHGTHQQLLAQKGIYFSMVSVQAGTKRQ
Sequence of ABCB1 (P-glycoprotein) (P08183 whole entry): as above
Sequence of MRP1 (ABCC1) (P33527 whole entry): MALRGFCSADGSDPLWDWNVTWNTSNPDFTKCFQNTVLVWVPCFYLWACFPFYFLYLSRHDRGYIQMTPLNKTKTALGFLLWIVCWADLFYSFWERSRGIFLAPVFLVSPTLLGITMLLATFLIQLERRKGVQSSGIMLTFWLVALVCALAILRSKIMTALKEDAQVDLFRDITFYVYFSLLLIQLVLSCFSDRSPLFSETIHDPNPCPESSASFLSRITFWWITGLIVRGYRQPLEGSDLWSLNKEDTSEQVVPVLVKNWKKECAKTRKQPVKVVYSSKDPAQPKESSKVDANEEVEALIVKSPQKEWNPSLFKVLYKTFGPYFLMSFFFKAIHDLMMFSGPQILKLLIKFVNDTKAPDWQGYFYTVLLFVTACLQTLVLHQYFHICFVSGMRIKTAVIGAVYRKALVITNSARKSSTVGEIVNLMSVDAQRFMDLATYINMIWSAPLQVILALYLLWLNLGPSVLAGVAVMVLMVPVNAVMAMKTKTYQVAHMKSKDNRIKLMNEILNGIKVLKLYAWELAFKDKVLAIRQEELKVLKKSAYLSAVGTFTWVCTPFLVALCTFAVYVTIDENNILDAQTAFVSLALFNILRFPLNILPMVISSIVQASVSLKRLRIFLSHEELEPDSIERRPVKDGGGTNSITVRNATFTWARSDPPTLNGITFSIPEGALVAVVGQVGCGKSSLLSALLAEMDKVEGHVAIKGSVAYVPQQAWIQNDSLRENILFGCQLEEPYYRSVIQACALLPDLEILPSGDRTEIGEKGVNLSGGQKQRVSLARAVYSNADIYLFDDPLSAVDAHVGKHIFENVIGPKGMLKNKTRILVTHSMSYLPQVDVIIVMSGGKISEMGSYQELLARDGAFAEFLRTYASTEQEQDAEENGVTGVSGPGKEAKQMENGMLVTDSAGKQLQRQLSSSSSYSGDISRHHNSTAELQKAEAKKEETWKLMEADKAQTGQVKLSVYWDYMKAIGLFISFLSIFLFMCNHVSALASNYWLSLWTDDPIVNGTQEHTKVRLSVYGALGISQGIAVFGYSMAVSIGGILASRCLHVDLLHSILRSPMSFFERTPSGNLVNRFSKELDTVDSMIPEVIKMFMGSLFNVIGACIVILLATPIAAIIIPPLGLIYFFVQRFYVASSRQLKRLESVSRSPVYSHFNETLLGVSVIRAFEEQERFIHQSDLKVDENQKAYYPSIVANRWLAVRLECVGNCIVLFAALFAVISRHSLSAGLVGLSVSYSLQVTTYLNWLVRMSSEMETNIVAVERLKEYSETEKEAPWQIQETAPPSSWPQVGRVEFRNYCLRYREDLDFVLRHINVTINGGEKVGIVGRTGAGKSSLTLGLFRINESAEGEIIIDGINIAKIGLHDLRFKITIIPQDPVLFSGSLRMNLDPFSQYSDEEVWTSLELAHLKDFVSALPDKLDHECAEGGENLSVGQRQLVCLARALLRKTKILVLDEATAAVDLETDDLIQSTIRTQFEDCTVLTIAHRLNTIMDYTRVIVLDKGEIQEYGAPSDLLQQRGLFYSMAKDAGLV
Sequence of Multidrug resistance-associated protein 1 (P33527 whole entry): as above

Structure (SMILES)	IC50 ([1]; mcf7/topo)	IC50 ([2]; kbv1)	Emax at 10 µM (ABCG2 (BCRP)) [%]	IC50 ([1]; read-out: IC50) [µM]	inhibition at 30 µM (MRP1 (ABCC1)) [%]	IC50 ([2]; read-out: IC50) [µM]	further results
COc1cc(OC)c2c(=O)cc(N3CCN(C(=O)c4ccc([N+](=O)[O-])cc4)CC3)oc2c1	Not Active	Not Active	–	–	19.7	–	–
COc1cc(OC)c2c(=O)cc(N3CCN(c4ccc([N+](=O)[O-])cc4)CC3)oc2c1	–	Not Active	22.6	–	64.1	–	–
COc1cc(OC)c2c(=O)cc(C(=O)N3CCN(Cc4ccc([N+](=O)[O-])cc4)CC3)oc2c1	–	–	–	> 100	73.1	58.2	inhibition at 1 µM (ABCB1 (P-glycoprotein)): 33.4%; Activity (HaCaT): Non-toxic
COc1cc(OC)c2c(=O)cc(N3CCN(C)CC3)oc2c1	Not Active	Not Active	–	–	–	–	–
COc1cc(OC)c2c(=O)cc(N3CCN(CCc4ccccc4)CC3)oc2c1	–	Not Active	–	> 100	44.5	–	Activity (HaCaT): Non-toxic; Stability [3]: Stable
COc1cc(OC)c2c(=O)cc(C(=O)N3CCN(CCc4ccc([N+](=O)[O-])cc4)CC3)oc2c1	–	–	–	> 100	139	83.9	inhibition at 1 µM (ABCB1 (P-glycoprotein)): 37.7%; Activity (HaCaT): Non-toxic; Stability [3]: Stable
COc1cc(OC)c2c(=O)cc(NCCc3ccc(OC)c(OC)c3)oc2c1	–	Not Active	–	> 100	–	–	–
COc1cc(OC)c2c(=O)cc(NCCCN3CCOCC3)oc2c1	Not Active	Not Active	–	–	14	–	–
COc1ccc(CCNC(=O)c2cc(=O)c3c(OCc4ccccc4)cccc3o2)cc1OC	–	Not Active	108	–	–	–	–
COc1cc(OC)c2c(=O)cc(N3CCN(Cc4cccc([N+](=O)[O-])c4)CC3)oc2c1	–	–	44	38.2	–	32.8	inhibition at 1 µM (ABCB1 (P-glycoprotein)): 29.2%; Imax [4]: 193.3%
COc1cc([C@@H]2c3cc4c(cc3[C@@H](O[C@@H]3O[C@@H]5CO[C@@H](C)O[C@H]5[C@H](O)[C@H]3O)[C@H]3COC(=O)[C@H]23)OCO4)cc(OC)c1O	–	–	–	–	–	–	Activity (MDCK2 [5]): Active; Activity (MDCK2 [6]): Active
COc1cccc2oc(N3CCN(Cc4ccc([N+](=O)[O-])cc4)CC3)cc(=O)c12	Not Active	Not Active	–	–	38.8	–	–
COc1cc(O)c2c(=O)cc(C(=O)N3CCN(Cc4ccc([N+](=O)[O-])cc4)CC3)oc2c1	–	Not Active	23.1	12	70.5	–	Activity (HaCaT): Non-toxic; Stability [3]: Stable
COc1cc(OC)c2c(=O)cc(N3CCN(CCc4ccc([N+](=O)[O-])cc4)CC3)oc2c1	–	–	31.9	36.9	118	33	inhibition at 1 µM (ABCB1 (P-glycoprotein)): 54.8%; Activity (HaCaT): Non-toxic; Stability [3]: Stable
CN(C)C(=O)CCSC(SCCC(=O)[O-])c1cccc(/C=C/c2ccc3ccc(Cl)cc3n2)c1.[Na+] (centres undefined)	Not Active	Not Active	–	–	–	–	–
COc1cc2c(cc1OC)CN(CCc1ccc(NC(=O)c3cc(OC)c(OC)cc3NC(=O)c3cnc4ccccc4c3)cc1)CC2	–	–	–	–	–	0.22	–
COc1cc(O)c2c(=O)cc(C(=O)N3CCN(Cc4ccccc4[N+](=O)[O-])CC3)oc2c1	–	Not Active	90.5	34.9	68.8	–	–
COc1cc(OC)c2c(=O)cc(N3CCN(Cc4ccccc4[N+](=O)[O-])CC3)oc2c1	–	–	72.6	37.6	68.8	> 100	–

Continued, in another order:

IC50 ([1]; mcf7/topo)	IC50 ([2]; kbv1)	Emax at 10 µM (ABCG2 (BCRP)) [%]	IC50 ([1]; read-out: IC50) [µM]	inhibition at 30 µM (MRP1 (ABCC1)) [%]	IC50 ([2]; read-out: IC50) [µM]	Structure (SMILES)	further results
Not Active	Not Active	–	–	–	–	COc1cc(OC)c2c(=O)cc(N3CCN(Cc4ccc(N)cc4)CC3)oc2c1	–
–	Not Active	56.9	87.8	130	–	COc1cc(OC)c2c(=O)cc(N3CCN(Cc4ccc([N+](=O)[O-])cc4)CC3)oc2c1	Activity (HaCaT): Non-toxic; Stability [3]: Stable
–	–	–	> 100	136	36.6	COc1cc(OC)c2c(=O)cc(N3CCN(Cc4ccc(SC(F)(F)F)cc4)CC3)oc2c1	inhibition at 1 µM (ABCB1 (P-glycoprotein)): 29.4%
–	–	59.1	99.7	115	> 100	COc1cc(OC)c2c(=O)cc(N3CCN(Cc4ccc(C#N)cc4)CC3)oc2c1	–
–	–	–	> 100	98.8	> 100	COc1cc(OC)c2c(=O)cc(N3CCN(Cc4ccc(S(=O)(=O)C(F)(F)F)cc4)CC3)oc2c1	–
Not Active	Not Active	–	–	–	–	COc1cc(OC)c2c(=O)cc(N3CCN(Cc4ccc(NC(C)=O)cc4)CC3)oc2c1	–
–	–	50.4	66.6	141	58.5	COc1cc(OC)c2c(=O)cc(N3CCN(Cc4ccc(F)c(F)c4)CC3)oc2c1	inhibition at 1 µM (ABCB1 (P-glycoprotein)): 14.3%
Not Active	Not Active	–	–	–	–	COc1cc(OC)c2c(=O)cc(N3CCN(Cc4ccc(S(C)(=O)=O)cc4)CC3)oc2c1	–
Not Active	Not Active	–	–	–	–	COc1cc(OC)c2c(=O)cc(N3CCN(Cc4ccccc4)CC3)oc2c1	–
–	Not Active	–	> 100	–	–	COc1ccc(CN2CCN(c3cc(=O)c4c(OC)cc(OC)cc4o3)CC2)cc1	–
–	–	–	> 100	–	31.3	COc1cc(OC)c2c(=O)cc(N3CCN(Cc4ccc(C(F)(F)F)cc4)CC3)oc2c1	inhibition at 1 µM (ABCB1 (P-glycoprotein)): 21.8%; Imax [4]: 158.6%
–	–	–	> 100	118	> 100	COC(=O)c1ccc(CN2CCN(c3cc(=O)c4c(OC)cc(OC)cc4o3)CC2)cc1	–
